Key:
[1] = target: α1/β2/γ2 GABAA receptors (Homo sapiens, UniProt P14867+P18507+P47870); assay: Whole-cell patch-clamp on CHO cells expressing heteromeric GABAA receptors; type: cell-based; conditions: for decrease of currents induced by GABA (ramp protocol): 50 μM Azo-NZ1, 5 μM GABA, n = 5; for decrease of currents induced by GABA (ramp protocol) / decrease of amplitude of GABA-induced currents: visible light; for decrease of amplitude of GABA-induced currents: 70 μM Azo-NZ1, 5 μM GABA
[2] = target: ρ1 GABAC receptors (Homo sapiens, UniProt P24046); assay: Whole-cell patch-clamp on CHO cells expressing homomeric ρ1 GABAC receptors; type: cell-based; conditions: visible and UV light
Sequence of ρ1 GABAC receptors (P24046 22-479): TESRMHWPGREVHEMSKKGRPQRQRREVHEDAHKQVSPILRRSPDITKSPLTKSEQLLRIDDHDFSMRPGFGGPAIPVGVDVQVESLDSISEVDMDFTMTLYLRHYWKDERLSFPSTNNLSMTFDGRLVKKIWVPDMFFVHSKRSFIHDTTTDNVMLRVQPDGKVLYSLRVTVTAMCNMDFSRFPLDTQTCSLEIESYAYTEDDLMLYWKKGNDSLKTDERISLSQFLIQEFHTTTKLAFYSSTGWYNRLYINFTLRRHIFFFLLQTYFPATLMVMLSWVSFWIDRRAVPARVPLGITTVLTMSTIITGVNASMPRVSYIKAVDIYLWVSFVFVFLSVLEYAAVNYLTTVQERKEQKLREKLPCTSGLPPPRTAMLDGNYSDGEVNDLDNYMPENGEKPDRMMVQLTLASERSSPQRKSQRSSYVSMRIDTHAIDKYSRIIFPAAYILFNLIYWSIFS

[3] = target: ρ2 GABAC receptors (Homo sapiens, UniProt P28476); assay: Whole-cell patch-clamp on CHO cells expressing homomeric ρ2 GABAC receptors; type: cell-based
Sequence of ρ2 GABAC receptors (P28476 21-465): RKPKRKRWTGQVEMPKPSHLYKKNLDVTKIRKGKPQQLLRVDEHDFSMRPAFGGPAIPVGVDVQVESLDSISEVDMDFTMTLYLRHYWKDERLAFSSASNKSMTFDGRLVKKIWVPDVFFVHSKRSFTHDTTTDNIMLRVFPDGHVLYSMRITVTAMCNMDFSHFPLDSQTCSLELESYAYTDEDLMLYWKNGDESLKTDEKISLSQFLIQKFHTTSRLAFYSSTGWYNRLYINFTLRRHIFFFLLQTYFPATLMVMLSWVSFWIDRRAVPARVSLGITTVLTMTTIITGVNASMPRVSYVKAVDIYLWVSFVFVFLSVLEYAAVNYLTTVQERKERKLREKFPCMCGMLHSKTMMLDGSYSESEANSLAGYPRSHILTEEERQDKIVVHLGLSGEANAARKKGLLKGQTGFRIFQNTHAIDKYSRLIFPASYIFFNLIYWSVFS
In short: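 ρ2 receptors were expressed in CHO-K1 cells by cDNA transfection with GFP; whole-cell recordings were made 24–72 hr later at 20–25°C using fast solution exchange. […] Test compound inhibition of GABA-evoked currents was measured at Vh −30 and +30 mV and normalised to the current just before compound application; mean ± SEM.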

[4] = target: GABA ρ1 P2′S receptors (Homo sapiens, UniProt P24046, P315S); assay: Whole-cell patch-clamp on CHO cells expressing mutant ρ1 P2′S receptors; type: cell-based; conditions: 100 μM Azo-NZ1, 10 μM GABA, visible light
Sequence of GABA ρ1 P2′S receptors (P24046 22-479 P315S): as the sequence (P24046 22-479) above, with P294S counted along it

[5] = target: ρ2 mutant S2′G receptors (Homo sapiens, UniProt P28476, S295G); assay: Whole-cell patch-clamp on CHO cells expressing mutant ρ2 S2′G receptors; type: cell-based
Sequence of ρ2 mutant S2′G receptors (P28476 21-465 S295G): as the sequence (P28476 21-465) above, with S275G counted along it
In short: (§1)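 CHO-K1 cells were transfected (Lipofectamine) with receptor subunit cDNA plus GFP; fluorescent cells were recorded whole-cell 24–72 hr later at 20–25°C. External HEPES-buffered saline at pH 7.4; KCl-based pipette solution at pH 7.3. Agonist and test compound were co-applied by a fast three-tube system at Vh −30/+30 mV or on a −60 to +60 mV ramp. UV came from a 365 nm LED (0.6 mW·mm−2). Cells with input resistance <150 MOhm or >30% run-down were excluded.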

[6] = target: T1, α1 glycine receptors (Homo sapiens, UniProt P23415); assay: Whole-cell patch-clamp on CHO cells expressing α1 glycine receptors; type: cell-based; conditions: 50 μM, glycine 30 μM, Vh −30 mV
T1 sequence (P23415 29-457): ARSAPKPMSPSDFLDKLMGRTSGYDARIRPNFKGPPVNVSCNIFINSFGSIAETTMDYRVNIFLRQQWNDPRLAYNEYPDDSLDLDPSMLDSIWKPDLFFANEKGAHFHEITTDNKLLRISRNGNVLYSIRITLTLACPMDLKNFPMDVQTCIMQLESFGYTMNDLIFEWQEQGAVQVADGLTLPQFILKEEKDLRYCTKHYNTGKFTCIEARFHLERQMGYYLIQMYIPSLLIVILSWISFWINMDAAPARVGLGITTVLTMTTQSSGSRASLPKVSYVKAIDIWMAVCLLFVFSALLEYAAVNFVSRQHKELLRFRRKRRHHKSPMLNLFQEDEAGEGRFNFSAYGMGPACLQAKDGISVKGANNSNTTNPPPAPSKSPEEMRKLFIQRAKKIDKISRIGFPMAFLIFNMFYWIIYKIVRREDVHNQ
In short: as §1

[7] = target: T2, α2 glycine receptors (Homo sapiens, UniProt P23416); assay: Whole-cell patch-clamp on CHO cells expressing α2 glycine receptors; type: cell-based; conditions: 50 μM, glycine 30 μM, Vh −30 mV, n = 10
T2 sequence (P23416 28-452): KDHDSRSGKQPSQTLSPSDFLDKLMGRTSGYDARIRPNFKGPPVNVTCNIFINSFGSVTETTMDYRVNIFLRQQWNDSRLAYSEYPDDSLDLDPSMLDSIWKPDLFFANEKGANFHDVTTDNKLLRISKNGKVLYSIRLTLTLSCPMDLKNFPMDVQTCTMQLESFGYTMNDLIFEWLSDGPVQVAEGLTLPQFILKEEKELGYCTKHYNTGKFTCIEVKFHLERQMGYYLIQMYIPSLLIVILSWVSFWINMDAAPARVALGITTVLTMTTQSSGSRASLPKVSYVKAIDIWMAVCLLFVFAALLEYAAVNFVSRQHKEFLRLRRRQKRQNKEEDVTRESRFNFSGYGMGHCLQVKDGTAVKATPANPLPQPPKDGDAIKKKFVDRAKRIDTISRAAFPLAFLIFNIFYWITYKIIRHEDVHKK
In short: as §1

[8] = target: T3, 5‐HT3A receptors (Homo sapiens, UniProt P46098); assay: Whole-cell patch-clamp on CHO cells expressing homomeric 5HT3A receptors; type: cell-based; conditions: trans or cis‐configuration
T3 sequence (P46098 24-478): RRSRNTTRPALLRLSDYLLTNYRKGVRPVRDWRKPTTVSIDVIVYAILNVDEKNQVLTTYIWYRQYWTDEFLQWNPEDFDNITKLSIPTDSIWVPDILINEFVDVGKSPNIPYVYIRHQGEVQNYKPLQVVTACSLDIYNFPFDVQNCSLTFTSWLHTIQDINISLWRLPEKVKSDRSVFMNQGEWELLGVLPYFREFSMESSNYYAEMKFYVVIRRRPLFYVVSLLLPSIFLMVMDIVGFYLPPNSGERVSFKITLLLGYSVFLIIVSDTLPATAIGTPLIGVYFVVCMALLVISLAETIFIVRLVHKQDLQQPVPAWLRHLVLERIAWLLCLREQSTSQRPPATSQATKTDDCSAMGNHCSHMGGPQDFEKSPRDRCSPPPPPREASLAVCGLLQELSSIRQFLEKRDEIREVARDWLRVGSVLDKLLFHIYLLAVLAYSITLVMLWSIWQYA
In short: as §1

[9] = system: GABAergic eIPSCs in dentate gyrus granule cells; assay: Evoked GABAergic postsynaptic currents; type: cell-based, mice; conditions: for suppression of eIPSCs amplitude to: n = 5
In short: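 Hippocampal slices (coronal) from 3–4-week-old ICR outbred mice of both sexes, recovered ≥1 hr at room temperature and superfused with oxygenated aCSF at 32–34°C. Whole-cell recordings from dentate granule cells at Vh 0 mV. eIPSCs were evoked every 10 s from a theta-glass electrode placed 100–200 μm away. Protocol: 20–30 control events, then test compound in aCSF for 5–10 min, perfusate illuminated at 365 nm then 455 nm for 3–5 min each.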

Sequence of α1/β2/γ2 GABAA receptors (P14867 28-456): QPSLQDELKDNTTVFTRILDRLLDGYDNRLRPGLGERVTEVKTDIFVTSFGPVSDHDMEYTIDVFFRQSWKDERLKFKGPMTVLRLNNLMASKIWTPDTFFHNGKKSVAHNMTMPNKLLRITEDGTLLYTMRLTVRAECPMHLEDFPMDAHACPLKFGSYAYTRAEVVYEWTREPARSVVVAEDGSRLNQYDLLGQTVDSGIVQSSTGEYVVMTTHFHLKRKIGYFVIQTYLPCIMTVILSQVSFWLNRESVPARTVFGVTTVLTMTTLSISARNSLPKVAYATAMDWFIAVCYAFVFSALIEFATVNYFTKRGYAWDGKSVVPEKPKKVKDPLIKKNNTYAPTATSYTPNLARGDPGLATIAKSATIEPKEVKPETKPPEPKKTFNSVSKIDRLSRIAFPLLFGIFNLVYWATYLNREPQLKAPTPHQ
Sequence of α1/β2/γ2 GABAA receptors (P47870 25-512 limits assumed): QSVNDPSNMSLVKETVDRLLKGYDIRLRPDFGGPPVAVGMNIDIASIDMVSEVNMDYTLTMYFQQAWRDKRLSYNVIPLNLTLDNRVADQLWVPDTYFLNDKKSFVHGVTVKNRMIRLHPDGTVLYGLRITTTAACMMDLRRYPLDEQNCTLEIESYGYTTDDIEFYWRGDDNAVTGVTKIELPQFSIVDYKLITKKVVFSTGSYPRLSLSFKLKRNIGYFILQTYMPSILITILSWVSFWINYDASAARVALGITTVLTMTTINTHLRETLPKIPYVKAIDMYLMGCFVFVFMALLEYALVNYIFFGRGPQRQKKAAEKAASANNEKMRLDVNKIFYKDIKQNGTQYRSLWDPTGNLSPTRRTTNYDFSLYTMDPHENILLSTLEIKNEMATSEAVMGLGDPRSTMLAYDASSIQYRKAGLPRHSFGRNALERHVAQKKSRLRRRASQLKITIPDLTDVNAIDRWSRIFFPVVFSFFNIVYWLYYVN
Sequence of α1/β2/γ2 GABAA receptors (P18507 40-467 isoform P18507-1 limits assumed): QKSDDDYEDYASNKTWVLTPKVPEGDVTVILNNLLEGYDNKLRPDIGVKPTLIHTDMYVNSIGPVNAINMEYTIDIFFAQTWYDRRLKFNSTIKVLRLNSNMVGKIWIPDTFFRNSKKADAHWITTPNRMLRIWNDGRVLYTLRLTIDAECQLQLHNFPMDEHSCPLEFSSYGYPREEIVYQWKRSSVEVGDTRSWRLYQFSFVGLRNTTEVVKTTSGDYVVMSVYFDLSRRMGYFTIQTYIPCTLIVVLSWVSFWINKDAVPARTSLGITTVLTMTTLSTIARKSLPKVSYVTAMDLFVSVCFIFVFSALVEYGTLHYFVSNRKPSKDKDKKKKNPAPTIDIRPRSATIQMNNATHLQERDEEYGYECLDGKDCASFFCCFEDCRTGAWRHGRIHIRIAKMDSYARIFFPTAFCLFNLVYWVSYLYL

Structure (SMILES): O=C1CN=C(c2ccccc2)c2cc(/N=N/c3ccc(S(=O)(=O)O)cc3)ccc2N1 [Azo‐NZ1, (E)‐4‐((2‐oxo‐5‐phenyl‐2,3‐dihydro‐1H‐benzo[e][1,4]diazepin‐7‐yl)diazenyl)benzenesulfonic acid]
- IC50 [1]: 67 ± 5 µM
- decrease of currents induced by GABA (ramp protocol) ([1]; +60 mV): 76 ± 5%
- decrease of currents induced by GABA (ramp protocol) ([1]; −60 mV): 40 ± 4%
- effect at saturating GABA compared with 5 μM GABA ([1]; 50 μM Azo-NZ1 co-applied with 300 μM GABA, Vhold −30 mV): even stronger inhibitory effect
- decrease of amplitude of GABA-induced currents ([1]; +30 mV): 78%
- decrease of amplitude of GABA-induced currents ([1]; −30 mV): 51%
- effect on GABA-induced currents ([1]; Azo-NZ1 0.5–1 μM, 5 μM GABA): did not produce effect
- effect on receptor activity [2]: did not alter the activity
- IC50 [3]: 128 ± 25 µM
- effect on GABA-induced currents [4]: inhibited currents
- UV effect ([5]; UV illumination in presence of Azo-NZ1): virtually absent
- decrease of current amplitude ([5]; upon application of Azo-NZ1, n = 5): 14 ± 2%
- current amplitude reduced to ([6]; UV illumination): 73 ± 2%
- current amplitude reduced to ([6]; visible light (trans), n = 4): 86 ± 3%
- current amplitude under UV illumination ([7]; UV illumination): 95 ± 7%
- current amplitude decreased to ([7]; visible light): 23 ± 3%
- interaction with 5‐HT3A receptors [8]: did not interact in a specific manner
- suppression of eIPSCs amplitude to ([9]; 100 μM Azo-NZ1, blue light, Vh 0 mV): 58.6 ± 3.3%
- suppression of eIPSCs amplitude to ([9]; 200 μM Azo-NZ1, blue light, Vh 0 mV): 25.2 ± 6.0%
- amplitude of eIPSCs ([9]; single neuron, 100 μM Azo-NZ1, Vh 0 mV, control aCSF 156.9 ± 4.5 pA): 100.6 ± 3.2 pA

Structure (SMILES): CN1CCc2cc3c(cc2[C@H]1[C@@H]1OC(=O)c2c1ccc1c2OCO1)OCO3 [Bicuculline, bicuculline, reference compound]
- effect on eIPSCs ([9]; bicuculline 10 μM, Vh 0 mV): complete inhibition

Structure (SMILES): CN1C(=O)CN=C(c2ccccc2)c2cc(Cl)ccc21 [Diazepam, diazepam, reference compound]
- effect on GABA-induced current amplitude ([1]; diazepam 10 μM co-applied with non-saturating GABA (5 μM), Vh −30 mV): increase in the current amplitude
